B2AR ag = activates human beta-2 adrenergic receptor causing internalization; Am2.2-beta2AR cells, FAP receptor internalization, flow cytometry; response, % (no concentration beside the values); P07550; 340,000 compounds, 0.43% hits;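 active means response above a set limit, near 3 SD of response in nonfluorescent compounds, cut at about 42% in these data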
MC4R barr agon = activates human MC4R beta-arrestin recruitment; U2OS MC4R beta-arrestin complementation, luminescence; percent of melanotan II response, DMSO zero; AID 540308; 360,000 compounds, 0.98% hits; activation, % at 8.9 µM;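 active means activation above a per-plate cutoff, the mean activation of sample wells on that plate plus 3 SD, cut at about 8% in these data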
MC4R antagonist = blocks human MC4R cAMP signaling. MC4R-expressing cells, MTII-stimulated cAMP, LANCE TR-FRET. inhibition, % at 6.5 µM. 360,000 compounds, 0.48% hits. AID 540295;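 active means inhibition above its plate's cutoff, the mean of tested wells on that plate plus 3 SD, cut at about 29% in these data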;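 further: 0% = Melanotan II alone and 100% = Melanotan II plus saturating MCL0020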
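Material – human MC4R-expressing U2OS cells · Repeats – no replicates · Detection – TR-FRET with Eu-cAMP and labeled anti-cAMP, 671 nm · Times – compound 30 min, challenge 1 h, detection 1 h · Compound – single nominal compound dose of 6.5 µM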
m5-HT2A agonist = activates the mouse 5-HT2A serotonin receptor. 360,000 compounds, 0.66% hits. CHO-K1 mHTR2A beta-arrestin complementation, luminescence; percent of 30 µM serotonin response. P35363. AID 624169. activation, % at 7.6 µM;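 active means activation above a run cutoff, the mean activation of all tested compounds plus 3 SD, cut at about 14% in these data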;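 further: 0% = plate median of compound wells and 100% = 30 µM serotonin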
Target sequence (P35363 whole entry, looked up): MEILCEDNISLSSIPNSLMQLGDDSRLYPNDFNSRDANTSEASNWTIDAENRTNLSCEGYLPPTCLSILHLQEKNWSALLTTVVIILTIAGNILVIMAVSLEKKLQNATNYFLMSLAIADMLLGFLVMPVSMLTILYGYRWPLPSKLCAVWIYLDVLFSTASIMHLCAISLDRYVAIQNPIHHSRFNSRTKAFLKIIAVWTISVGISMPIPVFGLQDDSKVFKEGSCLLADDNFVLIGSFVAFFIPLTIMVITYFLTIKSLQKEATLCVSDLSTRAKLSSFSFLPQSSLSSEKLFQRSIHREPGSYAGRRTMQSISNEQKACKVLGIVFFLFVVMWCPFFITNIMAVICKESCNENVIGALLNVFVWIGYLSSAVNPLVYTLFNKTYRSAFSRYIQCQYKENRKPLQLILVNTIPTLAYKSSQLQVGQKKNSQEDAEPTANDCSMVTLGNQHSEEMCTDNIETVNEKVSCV
TAAR1 antag = antagonists of human TAAR1; Q96RJ0; CHO RD-HGA16 TAAR1, Fluo-8 calcium fluorescence, antagonist; inhibition, % at 3 µM; 360,000 compounds, 1.5% hits; AID 624466;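 active means inhibition above a per-plate cutoff, the mean inhibition of test compounds on that plate plus 3 SD, cut at about 49% in these data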;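 further: 0% = DMSO plus EC80 beta-PEA response and 100% = DMSO alone without agonist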
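Material: RD-HGA16 CHO cells with stable hTAAR1 and Gα16; Dosing: single nominal final test compound concentration of 3 µM; Schedule: seeding 17-24 h prior, 75-min 37 °C, 30-min RT dye loading; Detection: kinetic Fluo-8 calcium fluorescence measurement; Measure: % inhibition from peak post-agonist over basal fluorescence ratio; Benchmarks: vehicle and agonist controls.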
TAAR1 ag = human TAAR1 agonism. Q96RJ0. CHO RD-HGA16 TAAR1, Fluo-8 calcium fluorescence; vehicle wells 0%, saturating PEA agonist 100%. activation, % at 3 µM. 360,000 compounds, 0.99% hits;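 active means activation above the mean activation of all test compounds in the run plus 3 SD, cut at about 38% in these data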
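Assay system – CHO-derived RD-HGA16 cells with stable Gα16 and human TAAR1 · Compound dosing – one-point dosing at 3 µM (nominal) · Incubation – 17-24 h seeding, 75 min 37 °C dye, 30 min RT · Measured by – kinetic Fluo-8 calcium fluorescence · Control set – DMSO vehicle as 0%, PEA at EC100 as 100% · Repeats – single well for each compound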
TAAR1 nonsel count = counter-screen for TAAR1 antagonists: nonselective antagonists; AID 651780; shares compounds with TAAR1 antag; inhibition, % at 3 µM; counterscreen cell line, calcium fluorescence, antagonist mode; 2,400 compounds, 77% hits; in the data active means inhibition above about 22%;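 further: CHO-Ga16 host cells stimulated with ATP at an EC80 level; 0% = agonist EC80 plus vehicle and 100% = vehicle without agonist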
TAAR1 ant conf = human TAAR1 antagonism, confirmed. 2,400 compounds, 40% hits. TAAR1-expressing cells, fluorescence antagonist read-out. shares compounds with TAAR1 antag. inhibition, % at 3 µM. AID 651785; in the data active means inhibition above about 49%;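 further: CHO-Ga16 host cells challenged with agonist PEA near its EC80; 0% = agonist at EC80 plus vehicle and 100% = vehicle with no agonist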
Ga16 ag counter = counter-screen for TAAR1 antagonists: nonselective Ga16 agonists; shares compounds with TAAR1 antag; Ga16-expressing cells, calcium fluorescence, agonist counterscreen; activation, % at 3 µM; AID 651953; 2,400 compounds, 18% hits; in the data active means activation above about 12%;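 further: 0% = vehicle wells and 100% = saturating stimulus response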
TAAR1 ag count = activates human TAAR1 in antagonist counter-screen; shares compounds with TAAR1 antag; hTAAR1 cell line, fluorescence activation, agonist mode; activation, % at 3 µM; 2,400 compounds, 2% hits; in the data active means activation above about 37%;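 further: CHO cells stably expressing TAAR1 with calcium dye readout; 0% = DMSO vehicle and 100% = full agonist response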
* marks the source's active call; other numbers are inactive results; . = no result shown. The list is not random: actives were taken first. Their share in the collection is about 4.3%.

SMILES	B2AR ag	MC4R barr agon	MC4R antagonist	m5-HT2A agonist	TAAR1 antag	TAAR1 ag	TAAR1 nonsel count	TAAR1 ant conf	Ga16 ag counter	TAAR1 ag count
CCSc1nc2ccccc2c(=O)n1CCc1ccc(OC)c(OC)c1	-12	5	8	-1	61*	4	30*	44	4	7
CCSc1nnc2ccc(-c3ccco3)nn12	-5	0	10	4	-23	3	.	.	.	.
O=C(OCn1ncc(Cl)c(Cl)c1=O)c1ccc(C(F)(F)F)cc1	4	1	33*	5	66*	13	35*	40	6	7
Cc1cccc(C)c1NC(=O)C(C1CC1)n1c(-c2ccc(-c3ccccc3)cc2)nc2ccccc21 (configuration not stated)	.	.	.	-4	7	2	.	.	.	.
CCOC(=O)[C@]12CCCC=C1N(Cc1ccccc1)C(=O)[C@H](CC(=O)NCc1cccc3ccccc13)C2	.	.	.	-6	30	6	.	.	.	.
Cc1cccc(N2CCN(S(=O)(=O)c3ccc4[nH]c(=O)ccc4c3)CC2)c1C	-1	7	11	-1	61*	11	35*	38	11	10
Cn1c2ccccc2c(=O)c2ccc(C#CC3(O)CCCCC3)cc21	29	3	24	9	71*	20	38*	55*	11	9
Cc1cc(Oc2cccnc2)ccc1NC(=O)CCc1c[nH]c2ccccc12	.	.	.	.	-1	1	.	.	.	.
O=[N+]([O-])c1ccc(CN2[C@H](COCc3ccccc3)C=CS2(=O)=O)cc1	.	.	.	.	1	1	.	.	.	.
COCCN1C[C@@H](CO)O[C@@H](n2cnc3c(N4CCCC4)ncnc32)C1	.	0	0	0	-26	5	.	.	.	.
COc1ccc(C(=O)Nc2ccc(N3CCN(C(=O)c4ccccc4C)CC3)cc2)cc1	5	-1	1	2	65*	10	24*	37	14*	12
CCN=C1NC(c2cccc(Cl)c2)C(C(=O)OC)=C(C)N1Cc1ccc(C(F)(F)F)cc1 (configuration not stated)	.	.	.	.	41	28	.	.	.	.
O=C(NCC1CCCO1)C(c1ccc(F)cc1)N(C(=O)Cn1nnc(-c2ccc(F)cc2)n1)c1cccc(O)c1 (configuration not stated)	10	3	0	14	83*	16	36*	55*	11	13
O=C(NCCN1CCOCC1)c1ccc(/C=C2\Sc3ccccc3N(Cc3ccccc3F)C2=O)cc1	20	1	1	-6	69*	12	34*	50*	13*	15
O=[N+]([O-])c1ccc(COc2ccccc2CO)cc1	.	.	.	.	-10	-1	.	.	.	.
NC(=O)c1sc2nc3c(c(-c4ccco4)c2c1N)CCCC3	6	0	9	3	-23	7	.	.	.	.
O=C(c1ccc2c(=O)n(CCc3ccccc3)c(=O)[nH]c2c1)N1CCN(c2ccc(F)cc2)CC1	14	3	4	0	58*	9	29*	45	6	10
Cc1cccc(C(=O)N[C@H](C(=O)Nc2ccc(S(=O)(=O)NC3=NCCCCC3)cc2)C(C)C)c1	-11	-3	-4	-3	-13	6	.	.	.	.
CCC1(CC)NC(=O)N(CC(=O)OCC(=O)Nc2cc(OC)ccc2OC)C1=O	-1	-1	-1	-1	-9	2	.	.	.	.
NC(=O)c1nsc(C(=O)N(c2ccc(F)cc2)C(C(=O)NCC2CCCO2)c2ccc3ncccc3c2)c1N (configuration not stated)	1	0	9	4	49*	13	25*	33	6	6
O=[N+]([O-])c1ccc(NN=Cc2ccccc2O)nc1	7	-3	0	-23	27	35	.	.	.	.
C/C=C(/C)C(=O)O[C@@H]1c2c(ccc3ccc(=O)oc23)O[C@@H]1C(C)(C)OC(=O)/C(C)=C\C	-8	7	7	1	59*	6	21	24	9	3
O=C(NCc1ccccc1)C1=C[C@H](c2ccc3c(c2)OCO3)C[C@H](OCc2ccc(CO)cc2)O1	1	0	9	-4	59*	10	25*	32	3	3
COc1cccc(NC(=O)CN(C)CC(=O)NCC(=O)Nc2ccc(F)cc2)c1	-4	-1	8	-4	-9	16	.	.	.	.
Cc1ccc(N(Cc2cc(=O)[nH]c3ccccc23)C(=O)CCl)c(C)c1	1	2	3	3	14	5	.	.	.	.
SMILES	B2AR ag	MC4R barr agon	MC4R antagonist	m5-HT2A agonist	TAAR1 antag	TAAR1 ag	TAAR1 nonsel count	TAAR1 ant conf	Ga16 ag counter	TAAR1 ag count
CCN1C(=O)/C(=C/C=C2/Sc3ccccc3N2CCO)SC1=S	9	-3	0	0	2	7	.	.	.	.
Cc1cc(C)c2cc(C#N)c(NCCNC(=O)c3ccccn3)nc2c1	.	.	.	-1	-7	-3	.	.	.	.
Cc1ccc(C(=O)NNC(=O)CSc2nnc(C(C)C)n2C)cc1	-4	1	1	10	-8	1	.	.	.	.
C#CCNC(=O)C1=C[C@H](c2csc3ccccc23)C[C@H](OCc2ccc(CO)cc2)O1	1	-2	8	2	65*	31	24*	40	9	10
CCN(CC)S(=O)(=O)c1ccc(C(O)=C(C#N)c2nc3ccccc3n2C)cc1	1	0	3	3	66*	16	30*	59*	13*	15
O=C(Nc1cccnc1)c1sc(Nc2ccccc2)nc1-c1ccccc1	8	-2	8	-5	59*	14	34*	37	8	11

Screening results (PubChem BioAssay)
